Screening results: PubChem BioAssay, several laboratories
UBC13 inh: UBC13 polyubiquitin chain formation inhibitors, primary screen, biochemical, TR-FRET, uHTS; AID 485273, 2010; 330,000 tested, 0.47% active; inhibition, % at 20 µM; Ubiquitin-conjugating enzyme E2 N (Homo sapiens), P61088; in the data active = inhibition above about 45%, passing the limit was not always enough
Apaf1 inhib: inhibitors of human Apaf-1 apoptosome, primary screen, biochemical, DEVD-Rh110 fluorescence, uHTS. Apoptotic protease-activating factor 1 (Homo sapiens), O14727. reconstituted apoptosome caspase-3 activity. inhibition, % at 20 µM. 330,000 tested, 0.71% active; active = inhibition of at least 40% at 20 µM
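System: reconstituted apoptosome with Apaf-1, cytochrome c, caspase-9, procaspase-3, dATP; Signal: Rh110 fluorescence intensity; Schedule: 30 min compound preincubation, 50 min activation, room temperature; Reagent: cytochrome c trigger plus (Z-DEVD)2-Rh110 caspase-3 substrate.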
Granule exo inh: LAMP-1 surface exposure blockers, TALL-104 cells – cell-based, flow cytometry, MLPCN library, primary screen. TALL-104 LAMP-1 surface exposure; cells stimulated with thapsigargin and PMA. inhibition, % at 10 µM. 360,000 tested, 0.66% active. AID 651702, 2012;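 active = inhibition above about 55%, limit read from the data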
beta cell repl: inducers of MIN6 beta-cell proliferation, primary screen, ATP luminescence, uHTS; MIN6 cells proliferation, ATPlite luminescence, 48 h; cells starved in 0.2% serum; 100% = growth in 10% serum; proliferation, % at 10 µM; 330,000 tested, 0.29% active; AID 2380, 2010;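 active = compounds whose signal lies at least 3.5 SD above the mean of all wells on their plate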
MPTP inh: mitochondrial permeability transition pore inhibitors, primary screen, biochemical, isolated mouse mitochondria, absorbance | Ca2+ swelling absorbance, 30 min | inhibition, % at 10 µM | 360,000 tested, 1.4% active;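 active = inhibition of 50% or more, scaled per plate between neutral and stimulator controls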
iPSC survival up: enhancers of single-cell hiPSC survival, primary screen, ATPlite luminescence | survival enhancement, % at 20 µM | 360,000 tested, 0.044% active | 100% = ROCK inhibitor wells, 0% = DMSO; in the data active = survival enhancement above about 18%;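 note: cells exposed to compounds for 16 hours before the ATP read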
Rh123 counter: fluorescence retest of MPTP screen hits in isolated mitochondria, single concentration | 5,000 tested, 78% active | inhibition, % at 10 µM | shares compounds with MPTP inh | membrane potential, Rhodamine 123 fluorescence; in the data active = inhibition above about 22%
Numbers stand for hits. In the library only some 3% were active in any assay of this set; here they are far more common.

`Cn1cc(C(=O)Nc2ccc(Cl)cc2)c(C(F)(F)F)n1` gave UBC13 inh inactive, Apaf1 inhib inactive, Granule exo inh inactive, beta cell repl inactive, MPTP inh inactive and iPSC survival up inactive.
Cc1ccc(OCc2ccc(C(=O)N3CCOCC3)cc2)cc1C was read as UBC13 inh inactive, Apaf1 inhib inactive, Granule exo inh inactive, beta cell repl inactive, MPTP inh inactive and iPSC survival up inactive.
Screening CCOC(=O)C1(CCOC)CCN(C/C=C/c2ccccc2OC)CC1 returned Granule exo inh inactive, MPTP inh 90, iPSC survival up inactive and Rh123 counter 49.
For O=c1c2c(nc3c(-c4cccc(Br)c4)c[nH]n13)CCCC2 the results were UBC13 inh inactive, Apaf1 inhib inactive, Granule exo inh inactive, beta cell repl inactive, MPTP inh 58, iPSC survival up inactive and Rh123 counter 73.
For COc1ccc(Cn2c(C)c(C)c(C#N)c2NC(=O)Nc2cccc(Cl)c2)cc1 the results were UBC13 inh inactive, Apaf1 inhib inactive, Granule exo inh inactive, beta cell repl inactive, MPTP inh 74, iPSC survival up inactive and Rh123 counter 70.
For Cc1ccccc1NC(=O)c1cccc(NC(=O)c2ccccc2C(=O)O)c1 the results were UBC13 inh inactive, Apaf1 inhib inactive, Granule exo inh inactive, beta cell repl inactive, MPTP inh inactive and iPSC survival up inactive.
`Cc1occc1-c1nnc(SCC(=O)Nc2nc(C(C)(C)C)cs2)o1` gave UBC13 inh inactive, Apaf1 inhib inactive, Granule exo inh inactive, beta cell repl inactive, MPTP inh 94.4, iPSC survival up inactive and Rh123 counter 89.7.
`CCCCCCN1C(=O)CC(NC(=O)OCC2c3ccccc3-c3ccccc32)C/C=C\C1C(C)C` (stereo not drawn) gave Apaf1 inhib inactive, Granule exo inh inactive, MPTP inh inactive and iPSC survival up inactive.
For CCOC(=O)c1sc(NC(=O)Nc2ccccc2Cl)cc1C the results were UBC13 inh inactive, Apaf1 inhib inactive, Granule exo inh inactive, beta cell repl inactive, MPTP inh 72, iPSC survival up inactive and Rh123 counter 60.
For COc1ccc(-c2cc(C(=O)Nc3ccccc3SC)no2)cc1 the results were UBC13 inh inactive, Apaf1 inhib inactive, Granule exo inh inactive, beta cell repl inactive, MPTP inh inactive and iPSC survival up inactive.
Screening CCCCC[C@H](C)N1C[C@H](COCc2ccccc2)Oc2cc(N3CC[C@@H](O)C3)ccc2S1(=O)=O returned Granule exo inh inactive, MPTP inh inactive and iPSC survival up inactive.
`O=C(Cc1cccs1)N(Cc1ccco1)C1(C(=O)NC2CCCCC2)CCCCC1` gave UBC13 inh inactive, Apaf1 inhib inactive, Granule exo inh inactive, beta cell repl inactive, MPTP inh inactive and iPSC survival up inactive.
`CCCN(CC(=O)Nc1cccc(Br)c1)CC(=O)Nc1ccc(F)c(F)c1F` gave UBC13 inh inactive, Apaf1 inhib inactive, Granule exo inh inactive, beta cell repl inactive, MPTP inh 74.2, iPSC survival up inactive and Rh123 counter 74.7.
Cc1nnc2ccc(Oc3ccc(-c4ccccc4)cc3)nn12 was read as UBC13 inh inactive, Apaf1 inhib inactive, Granule exo inh inactive, beta cell repl inactive, MPTP inh 74, iPSC survival up inactive and Rh123 counter 66.
NC(=O)c1c(NC(=O)CSc2nnc(Cc3ccccc3)n2Cc2ccco2)sc2c1CCC2 was read as UBC13 inh inactive, Apaf1 inhib inactive, Granule exo inh inactive, beta cell repl inactive, MPTP inh inactive and iPSC survival up inactive.
`Cc1cc(C)c2nc(N(CCCN(C)C)C(=O)c3ccc4c(c3)OCCO4)sc2c1` gave UBC13 inh inactive, Apaf1 inhib inactive, Granule exo inh inactive, beta cell repl inactive, MPTP inh 89, iPSC survival up inactive and Rh123 counter inactive.
CCOC(=O)c1c(C)[nH]c(C)c1S(=O)(=O)N1CCCCC1 was read as UBC13 inh inactive, Apaf1 inhib inactive, Granule exo inh inactive, beta cell repl inactive, MPTP inh inactive and iPSC survival up inactive.
Screening CC(C)OC(=O)NCCOC(=O)Nc1ccc(Cl)c(Cl)c1 returned UBC13 inh inactive, Apaf1 inhib inactive, Granule exo inh inactive, beta cell repl inactive, MPTP inh 97.4, iPSC survival up inactive and Rh123 counter 98.1.
`CCCn1nc([N+](=O)[O-])c(C(C#N)c2nc3ccccc3o2)c(Cl)c1=O` (stereo not drawn) gave UBC13 inh inactive, Apaf1 inhib inactive, Granule exo inh inactive, beta cell repl inactive, MPTP inh 100.9, iPSC survival up inactive and Rh123 counter 49.6.
Screening CC(C)CCn1nc(C(=O)Nc2nc3c(s2)CCCC3)c2ccccc2c1=O returned UBC13 inh inactive, Apaf1 inhib inactive, Granule exo inh inactive, beta cell repl inactive, MPTP inh inactive and iPSC survival up inactive.
CCN(CC)c1ccc(C(=C2C=CC(=[N+](CC)CC)C=C2)c2ccc(N(CC)CC)cc2)cc1 was read as Granule exo inh inactive, MPTP inh 137, iPSC survival up inactive and Rh123 counter 74.
`COC(=O)C1=C(C)N(Cc2ccccc2)C(=NCc2cc(OC)c(OC)c(OC)c2)N[C@H]1c1ccccc1` gave UBC13 inh inactive, Apaf1 inhib inactive and beta cell repl inactive.
Cc1cc(OCc2cc(C(=O)N3CCC(Oc4cccnc4)CC3)no2)cc(C)c1Cl was read as UBC13 inh inactive, Apaf1 inhib inactive, Granule exo inh inactive, beta cell repl inactive, MPTP inh 69, iPSC survival up inactive and Rh123 counter 102.
Screening Oc1ccccc1C=NNC(=S)NN=Cc1ccccc1O returned Granule exo inh inactive, MPTP inh 90, iPSC survival up inactive and Rh123 counter 67.
`CCC(C)(C)C1CCC2(CC1)NC(=O)N(CC(=O)NCCc1c[nH]c3ccccc13)C2=O` (stereo not drawn) gave UBC13 inh inactive, Apaf1 inhib inactive, Granule exo inh inactive, beta cell repl inactive, MPTP inh inactive and iPSC survival up inactive.
`CC1CCN(c2ccc(S(=O)(=O)N3CCC(C)CC3)cc2N)CC1` gave UBC13 inh inactive, Apaf1 inhib inactive, Granule exo inh inactive, beta cell repl inactive, MPTP inh 69, iPSC survival up inactive and Rh123 counter 77.
